In ChEMBL document CHEMBL3526026, “Function of the blood-brain barrier and restriction of drug delivery to invasive glioma cells: findings in an orthotopic rat xenograft model of glioma” (Drug Metab Dispos, 2013):

Tests used:
[1] = Drug uptake at steady state in MDR1A/B/BCRP1 knock-out FVB mouse brain at 0.6 mg/h/kg, ip administered as infusion after 48 hrs by LC-MS/MS analysis; format: ADME, organism-based; settings: read-out: Drug uptake
Method in brief: (§1)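 Male FVB mice, 8–10 weeks old, n = 4 per genotype. Continuous intraperitoneal infusion for 48 hours to steady state. Plasma obtained by centrifuging blood. Brain homogenized in 3 volumes of ice-cold 5% BSA in PBS. Erlotinib measured by LC-MS/MS with tyrphostin AG1478 internal standard. Brain values corrected for residual vascular blood, taking plasma space as 1.4% of brain. Mean ± S.D.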

[2] = Plasma concentration at steady state in wild-type FVB mouse at 0.6 mg/h/kg, ip administered as infusion after 48 hrs by LC-MS/MS analysis; format: ADME, organism-based; settings: read-out: Cpss; method in brief: as §1
[3] = Plasma concentration at steady state in BCRP1 knock-out FVB mouse at 0.6 mg/h/kg, ip administered as infusion after 48 hrs by LC-MS/MS analysis; format: ADME, organism-based; settings: read-out: Cpss; method in brief: as §1
[4] = Ratio of drug level in tumor rim to plasma in Rowett rat orthotopically xenografted with human U87 cells at 20 mg/kg/day for 3 days by LC-MS/MS analysis in presence of elacridar; format: ADME, organism-based, U-87MG ATCC; settings: with elacridar (dose not stated)
Method in brief: (§2)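 U87 cells (wild-type EGFR-transfected) inoculated into right frontal brain of anesthetized rats, 2.5 × 10^5 cells; tumor grown 3 weeks. Erlotinib 20 mg/kg/day in 0.5% methylcellulose by gavage for 3 days; elacridar 10 mg/kg i.v. into jugular vein 30 min before each dose. Sacrifice 30 min after last dose, saline perfusion, brain dissected into tumor core, rim, contralateral hemisphere; plasma and homogenate by LC-MS/MS; n = 4 per group.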

[5] = Drug uptake in tumor rim of Rowett rat orthotopically xenografted with human U87 cells at 20 mg/kg/day for 3 days by LC-MS/MS analysis in presence of elacridar relative to elacridar non-treated control; format: ADME, organism-based, U-87MG ATCC; settings: in vivo, 72 h; method in brief: as §2
[6] = Plasma concentration at steady state in MDR1A/B knock-out FVB mouse at 0.6 mg/h/kg, ip administered as infusion after 48 hrs by LC-MS/MS analysis; format: ADME, organism-based; settings: read-out: Cpss; method in brief: as §1
[7] = Ratio of steady state drug level in brain to plasma in MDR1A/B/BCRP1 FVB mouse at 0.6 mg/h/kg, ip administered as infusion after 48 hrs by LC-MS/MS analysis; format: ADME, organism-based; settings: read-out: BPR; method in brief: as §1
[8] = Drug uptake in brain of Rowett rat orthotopically xenografted with human U87 cells at 20 mg/kg/day, po for 5 days by LC-MS/MS analysis; format: ADME, organism-based, U-87MG ATCC; parameters: route oral; settings: read-out: Drug uptake
Method in brief: (§3)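 Rats received intracerebral U87 cells overexpressing wild-type EGFR (2.5 × 10^5 cells, right frontal, stereotaxic); tumors grew for 3 weeks. Erlotinib in 0.5% methylcellulose was given by oral gavage daily for 5 days. Sacrifice was 30 minutes after the last dose, with saline cardiac perfusion in the perfused group. Tissue was visually split into tumor core, adjacent rim and contralateral hemisphere. LC-MS/MS; n = 6.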

[9] = Drug uptake in tumor rim of Rowett rat orthotopically xenografted with human U87 cells at 20 mg/kg/day for 3 days by LC-MS/MS analysis in presence of elacridar; format: ADME, organism-based, U-87MG ATCC; settings: in vivo, 72 h
Method in brief: (§4)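 U87-EGFR orthotopic rat xenografts (3 weeks' tumor growth) received oral erlotinib in 0.5% methylcellulose daily for 3 days. Elacridar 10 mg/kg was given intravenously via the jugular vein 30 minutes before each erlotinib dose. Sacrifice was 30 minutes after the last dose, followed by saline perfusion. Tumor core, rim and contralateral brain were dissected and analyzed by LC-MS/MS; n = 4 per group, mean ± S.D.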

[10] = Ratio of drug level in brain contralateral hemisphere to plasma in Rowett rat orthotopically xenografted with human U87 cells at 20 mg/kg/day, po for 5 days by LC-MS/MS analysis; format: ADME, organism-based, U-87MG ATCC; parameters: route oral; settings: read-out: BPR
Method in brief: (§5)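 U87 cells (wild-type EGFR-transfected) inoculated into right frontal brain of anesthetized rats, 2.5 × 10^5 cells; tumor grown 3 weeks. Erlotinib 20 mg/kg/day in 0.5% methylcellulose by oral gavage for 5 days; sacrifice 30 min after last dose, with or without cardiac saline perfusion; tissue visually dissected into tumor core, rim, contralateral hemisphere; LC-MS/MS; n = 6 per group.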

Nucleic Acid [11] = assay: Ratio of drug level in tumor core to tumor rim in Rowett rat orthotopically xenografted with human U87 cells at 20 mg/kg/day, po for 5 days by LC-MS/MS analysis; format: ADME, organism-based, U-87MG ATCC; parameters: route oral; settings: in vivo, 120 h; method in brief: as §5
Nucleic Acid [12] = assay: Ratio of drug level in tumor core to brain contralateral hemisphere in Rowett rat orthotopically xenografted with human U87 cells at 20 mg/kg/day, po for 5 days by LC-MS/MS analysis; format: ADME, organism-based, U-87MG ATCC; parameters: route oral; settings: in vivo, 120 h; method in brief: as §5
Brain [13] = assay: Drug uptake in brain of Rowett rat orthotopically xenografted with human U87 cells at 20 mg/kg/day for 3 days by LC-MS/MS analysis in presence of elacridar; format: ADME, organism-based, U-87MG ATCC; settings: in vivo, 72 h; method in brief: as §4
[14] = Ratio of drug level in tumor core to plasma in Rowett rat orthotopically xenografted with human U87 cells at 20 mg/kg/day, po for 5 days by LC-MS/MS analysis; format: ADME, organism-based, U-87MG ATCC; parameters: route oral; method in brief: as §3
[15] = Ratio of steady state drug level in brain to plasma in wild-type FVB mouse at 0.6 mg/h/kg, ip administered as infusion after 48 hrs by LC-MS/MS analysis; format: ADME, organism-based; settings: read-out: BPR; method in brief: as §1
[16] = Drug uptake in tumor rim of Rowett rat orthotopically xenografted with human U87 cells at 20 mg/kg/day, po for 5 days by LC-MS/MS analysis; format: ADME, organism-based, U-87MG ATCC; parameters: route oral; settings: read-out: Drug uptake; method in brief: as §3
[17] = Ratio of steady state drug level in brain to plasma in MDR1A/B FVB mouse at 0.6 mg/h/kg, ip administered as infusion after 48 hrs by LC-MS/MS analysis; format: ADME, organism-based; settings: read-out: BPR
Method in brief: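 Male FVB Mdr1a/b−/− mice, 8–10 weeks, n = 4. Erlotinib given by constant i.p. infusion at 0.6 mg/h/kg for 48 h to steady state. Brain and plasma by LC-MS/MS after homogenizing brain in 3 volumes 5% BSA/PBS; brain values corrected for residual vascular blood (plasma space 1.4% of brain). Mean ± S.D.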

[18] = Half life in mouse; format: ADME, organism-based; settings: in vivo
[19] = Drug uptake at steady state in BCRP1 knock-out FVB mouse brain at 0.6 mg/h/kg, ip administered as infusion after 48 hrs by LC-MS/MS analysis; format: ADME, organism-based; settings: read-out: Drug uptake; method in brief: as §1
[20] = Plasma concentration at steady state in MDR1A/B/BCRP1 knock-out FVB mouse at 0.6 mg/h/kg, ip administered as infusion after 48 hrs by LC-MS/MS analysis; format: ADME, organism-based; settings: read-out: Cpss; method in brief: as §1
[21] = Ratio of drug level in tumor core to plasma in Rowett rat orthotopically xenografted with human U87 cells at 20 mg/kg/day for 3 days by LC-MS/MS analysis in presence of elacridar; format: ADME, organism-based, U-87MG ATCC; settings: with elacridar (dose not stated); method in brief: as §2
[22] = Ratio of drug level in brain contralateral hemisphere to plasma in Rowett rat orthotopically xenografted with human U87 cells at 20 mg/kg/day for 3 days by LC-MS/MS analysis in presence of elacridar; format: ADME, organism-based, U-87MG ATCC; settings: with elacridar (dose not stated), read-out: BPR; method in brief: as §2
[23] = Drug uptake in tumor core of Rowett rat orthotopically xenografted with human U87 cells at 20 mg/kg/day for 3 days by LC-MS/MS analysis in presence of elacridar relative to elacridar non-treated control; format: ADME, organism-based, U-87MG ATCC; settings: in vivo, 72 h; method in brief: as §2
[24] = Drug uptake in tumor core of Rowett rat orthotopically xenografted with human U87 cells at 20 mg/kg/day, po for 5 days by LC-MS/MS analysis; format: ADME, organism-based, U-87MG ATCC; parameters: route oral; settings: read-out: Drug uptake; method in brief: as §3
[25] = Ratio of steady state drug level in brain to plasma in BCRP1 FVB mouse at 0.6 mg/h/kg, ip administered as infusion after 48 hrs by LC-MS/MS analysis; format: ADME, organism-based; settings: read-out: BPR; method in brief: as §1
[26] = Drug uptake at steady state in wild-type FVB mouse brain at 0.6 mg/h/kg, ip administered as infusion after 48 hrs by LC-MS/MS analysis; format: ADME, organism-based; settings: read-out: Drug uptake; method in brief: as §1
[27] = Drug uptake at steady state in MDR1A/B knock-out FVB mouse brain at 0.6 mg/h/kg, ip administered as infusion after 48 hrs by LC-MS/MS analysis; format: ADME, organism-based; settings: read-out: Drug uptake; method in brief: as §1
[28] = Drug uptake in tumor core of Rowett rat orthotopically xenografted with human U87 cells at 20 mg/kg/day for 3 days by LC-MS/MS analysis in presence of elacridar; format: ADME, organism-based, U-87MG ATCC; settings: in vivo, 72 h; method in brief: as §4
[29] = Ratio of drug level in tumor rim to plasma in Rowett rat orthotopically xenografted with human U87 cells at 20 mg/kg/day, po for 5 days by LC-MS/MS analysis; format: ADME, organism-based, U-87MG ATCC; parameters: route oral; method in brief: as §3
Brain [30] = assay: Drug uptake in brain of Rowett rat orthotopically xenografted with human U87 cells at 20 mg/kg/day for 3 days by LC-MS/MS analysis in presence of elacridar relative to elacridar non-treated control; format: ADME, organism-based, U-87MG ATCC; settings: in vivo, 72 h; method in brief: as §2

concentration at 48 h [1]: 34 ng/g | concentration at 48 h [2]: 72 ng/mL | concentration at 48 h [3]: 71 ng/mL | Kp at 72 h [4]: 1 | fold change (FC) [5]: 12 | concentration at 48 h [6]: 81 ng/mL | Kp at 48 h [7]: 0.62 | concentration at 120 h [8]: 370 ng/g | Drug uptake [9]: Active | Kp at 120 h [10]: 0.09 | Ratio (Nucleic Acid [11]): 4.7 | Ratio (Nucleic Acid [12]): 5 | Drug uptake (Brain [13]): Active | Kp at 120 h [14]: 0.51 | Kp at 48 h [15]: 0.02 | concentration at 120 h [16]: 390 ng/g | Kp at 48 h [17]: 0.09 | half-life [18]: 1 h | concentration at 48 h [19]: 4.9 ng/g | concentration at 48 h [20]: 99 ng/mL | Kp at 72 h [21]: 1 | Kp at 72 h [22]: 1 | fold change (FC) [23]: 4 | concentration at 120 h [24]: 1830 ng/g | Kp at 48 h [25]: 0.07 | concentration at 48 h [26]: 4.3 ng/g | concentration at 48 h [27]: 12 ng/g | Drug uptake [28]: Active | Kp at 120 h [29]: 0.1 | fold change (FC) (Brain [30]): 12
SMILES: C#Cc1cccc(Nc2ncnc3cc(OCCOC)c(OCCOC)cc23)c1.Cl [ERLOTINIB HYDROCHLORIDE]
